Results published in ChEMBL document CHEMBL4680097 (J Med Chem, 2016).
Active and inactive are the calls of the source. The calls are words filed in the database; no cut-off is given here.

How the values were obtained:
Histone deacetylase 3 [1] = molecular target: T1, Histone deacetylase 3 (Homo sapiens, UniProt O15379); experiment: Inhibition of recombinant HDAC3 (unknown origin) at 250 nM incubated for 15 mins before substrate addition and measured after 30 to 45 mins by HDAC-Glo substrate
How it was run: (§1)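 HDAC isoforms captured from HeLa cell lysate with plate-bound isoform-specific antibodies (lysate 100 µg/mL for HDAC1/2, 1 mg/mL for HDAC3/6); inhibitor in DMSO preincubated 15 min at room temperature, then HDAC-Glo substrate/developer 30–45 min; luminescence, background-corrected against no-antibody wells; % activity vs DMSO control; at least two independent trials, mean ± standard error. Concentrations are final.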

Histone deacetylase 2 [2] = molecular target: T2, Histone deacetylase 2 (Homo sapiens, UniProt Q92769); experiment: Inhibition of recombinant HDAC2 (unknown origin) at 250 nM incubated for 15 mins before substrate addition and measured after 30 to 45 mins by HDAC-Glo substrate; how it was run: as §1
T2 sequence (Q92769 whole entry): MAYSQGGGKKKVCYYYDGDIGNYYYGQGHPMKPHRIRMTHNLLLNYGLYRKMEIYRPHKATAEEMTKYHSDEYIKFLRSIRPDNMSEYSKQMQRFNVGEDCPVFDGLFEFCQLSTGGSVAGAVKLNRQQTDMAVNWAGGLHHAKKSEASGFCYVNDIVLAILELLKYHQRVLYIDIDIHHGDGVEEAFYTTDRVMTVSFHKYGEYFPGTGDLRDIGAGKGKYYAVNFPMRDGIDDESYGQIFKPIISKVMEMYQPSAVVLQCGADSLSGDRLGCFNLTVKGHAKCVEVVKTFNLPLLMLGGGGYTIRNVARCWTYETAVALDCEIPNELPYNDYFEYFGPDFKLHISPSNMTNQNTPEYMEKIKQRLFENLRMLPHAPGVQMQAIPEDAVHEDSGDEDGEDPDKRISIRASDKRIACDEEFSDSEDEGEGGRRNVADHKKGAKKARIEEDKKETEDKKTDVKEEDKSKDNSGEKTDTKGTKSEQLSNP

[3] = system: Panel NCI-60 (60 carcinoma cell lines); experiment: Growth inhibition of human NCI-60 cells assessed as cell growth at 10 uM; type: functional; details: read-out: Activity
How it was run: (§2)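 NCI-60 human tumour cell line panel; initial single-dose screen at 10 μM, growth inhibition reported per cell line.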

[4] = molecular target: T3, Histone deacetylase (Homo sapiens) (UniProt Q13547+O15379+Q9UBN7+Q92769+Q9UQL6+Q8WUI4+Q9BY41+Q96DB2+P56524+Q9UKV0+Q969S8); experiment: Inhibition of HDAC in human HCT-116 cells assessed increase in global histone H3 lysine 9 acetylation at 10 nM incubated for 24 hrs by Western blot analysis; type: cell-based
How it was run: (§3)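 HCT116 cells exposed 24 h at 10 nM, 100 nM or 1 μM; global histone H3 lysine 9 acetylation detected by Western blot.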

HCT-116 = experiment: Growth inhibition of human HCT-116 cells incubated for 96 hrs by MTS assay; type: functional
Histone deacetylase 1 [5] = molecular target: T4, Histone deacetylase 1 (Homo sapiens, UniProt Q13547); experiment: Inhibition of recombinant HDAC1 (unknown origin) at 250 nM incubated for 15 mins before substrate addition and measured after 30 to 45 mins by HDAC-Glo substrate; how it was run: as §1
T4 sequence (Q13547 whole entry): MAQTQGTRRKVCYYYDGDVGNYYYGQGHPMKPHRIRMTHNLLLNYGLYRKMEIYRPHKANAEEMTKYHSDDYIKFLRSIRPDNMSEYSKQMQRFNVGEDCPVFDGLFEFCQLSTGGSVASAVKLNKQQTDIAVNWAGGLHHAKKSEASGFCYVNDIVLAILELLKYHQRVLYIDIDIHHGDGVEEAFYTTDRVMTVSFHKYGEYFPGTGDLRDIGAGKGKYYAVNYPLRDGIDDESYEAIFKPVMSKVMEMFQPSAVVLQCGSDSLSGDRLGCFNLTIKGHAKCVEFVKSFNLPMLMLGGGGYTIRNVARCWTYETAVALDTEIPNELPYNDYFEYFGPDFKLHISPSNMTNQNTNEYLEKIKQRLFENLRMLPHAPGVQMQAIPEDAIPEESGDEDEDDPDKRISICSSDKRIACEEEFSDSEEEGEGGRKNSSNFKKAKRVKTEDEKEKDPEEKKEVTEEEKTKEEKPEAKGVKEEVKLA

Histone deacetylase 2 [6] = molecular target: T2, Histone deacetylase 2; experiment: Inhibition of recombinant HDAC2 (unknown origin) at 2 uM incubated for 15 mins before substrate addition and measured after 30 to 45 mins by HDAC-Glo substrate; how it was run: as §1
[7] = system: Panel NCI-60 (60 carcinoma cell lines); experiment: Growth inhibition of human NCI-60 cells at 10 uM; type: functional; details: read-out: GI; how it was run: as §2
Histone deacetylase 3 [8] = molecular target: T1, Histone deacetylase 3; experiment: Inhibition of recombinant HDAC3 (unknown origin) at 2 uM incubated for 15 mins before substrate addition and measured after 30 to 45 mins by HDAC-Glo substrate; how it was run: as §1
[9] = molecular target: T3, Histone deacetylase (Homo sapiens); experiment: Inhibition of HDAC in human HCT-116 cells assessed increase in global histone H3 lysine 9 acetylation at 100 nM incubated for 24 hrs by Western blot analysis; type: cell-based; how it was run: as §3
Histone deacetylase 1 [10] = molecular target: T4, Histone deacetylase 1; experiment: Inhibition of recombinant HDAC1 (unknown origin) at 2 uM incubated for 15 mins before substrate addition and measured after 30 to 45 mins by HDAC-Glo substrate; how it was run: as §1
Histone deacetylase 2 [11] = molecular target: T2, Histone deacetylase 2; experiment: Inhibition of recombinant HDAC2 (unknown origin)incubated for 15 mins before substrate addition and measured after 30 to 45 mins by HDAC-Glo substrate; how it was run: as §1
Histone deacetylase 1 [12] = molecular target: T4, Histone deacetylase 1; experiment: Inhibition of recombinant HDAC1 (unknown origin) incubated for 15 mins before substrate addition and measured after 30 to 45 mins by HDAC-Glo substrate; how it was run: as §1
Histone deacetylase 2 [13] = molecular target: T2, Histone deacetylase 2; experiment: Inhibition of recombinant HDAC2 (unknown origin) at 1 uM incubated for 15 mins before substrate addition and measured after 30 to 45 mins by HDAC-Glo substrate; how it was run: as §1
Histone deacetylase 1 [14] = molecular target: T4, Histone deacetylase 1; experiment: Inhibition of recombinant HDAC1 (unknown origin) at 1 uM incubated for 15 mins before substrate addition and measured after 30 to 45 mins by HDAC-Glo substrate; how it was run: as §1
Histone deacetylase 3 [15] = molecular target: T1, Histone deacetylase 3; experiment: Inhibition of recombinant HDAC3 (unknown origin) at 1 uM incubated for 15 mins before substrate addition and measured after 30 to 45 mins by HDAC-Glo substrate; how it was run: as §1
Homo sapiens [16] = organism: Homo sapiens; experiment: Selectivity index, ratio of IC50 for recombinant HDAC6 (unknown origin) to IC50 for recombinant HDAC2 (unknown origin)
Homo sapiens [17] = organism: Homo sapiens; experiment: Selectivity index, ratio of IC50 for recombinant HDAC6 (unknown origin) to IC50 for recombinant HDAC3 (unknown origin)
Homo sapiens [18] = organism: Homo sapiens; experiment: Selectivity index, ratio of IC50 for recombinant HDAC6 (unknown origin) to IC50 for recombinant HDAC1 (unknown origin)
Histone deacetylase 3 [19] = molecular target: T1, Histone deacetylase 3; experiment: Inhibition of recombinant HDAC3 (unknown origin)incubated for 15 mins before substrate addition and measured after 30 to 45 mins by HDAC-Glo substrate; how it was run: as §1

T1 sequence (O15379 whole entry, canonical isoform): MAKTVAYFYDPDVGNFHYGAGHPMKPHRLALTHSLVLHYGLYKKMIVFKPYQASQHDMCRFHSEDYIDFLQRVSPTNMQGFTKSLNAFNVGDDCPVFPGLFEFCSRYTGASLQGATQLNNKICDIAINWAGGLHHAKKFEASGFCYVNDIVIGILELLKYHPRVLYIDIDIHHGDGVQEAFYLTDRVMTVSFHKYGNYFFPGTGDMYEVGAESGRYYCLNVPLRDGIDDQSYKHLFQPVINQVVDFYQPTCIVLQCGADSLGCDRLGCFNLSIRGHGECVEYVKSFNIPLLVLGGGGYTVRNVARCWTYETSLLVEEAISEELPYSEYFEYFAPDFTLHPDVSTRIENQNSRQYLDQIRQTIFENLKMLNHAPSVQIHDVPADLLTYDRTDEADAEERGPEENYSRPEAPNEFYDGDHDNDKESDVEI

Compound	inhibition (Histone deacetylase 3 [1])	inhibition (Histone deacetylase 2 [2])	Increase in histone H3K9 acetylation (qualitative call) [4]	GI50 (HCT-116) [nM]	inhibition (Histone deacetylase 1 [5])	inhibition [9]	growth at 10 µM [3] [%]	inhibition of growth at 10 µM [7] [%]	further results
CCCCCCCC(=O)SCC/C=C/[C@@H]1CC(=O)NCCOCCOCC(=O)N[C@@H](C(C)C)C(=O)O1				750		Active	38.6	60	inhibition (Histone deacetylase 2 [6]): Active; inhibition (Histone deacetylase 3 [8]): Active; inhibition (Histone deacetylase 1 [10]): Active
CCCCCCCC(=O)SCC/C=C/[C@@H]1CC(=O)NCc2nc(cs2)C2=N[C@@](C)(CS2)C(=O)N[C@@H](C(C)C)C(=O)O1 [LARGAZOLE]			Active	65				60	IC50 (Histone deacetylase 2 [11]): 64 nM; IC50 (Histone deacetylase 1 [12]): 61 nM
CCCCCCCC(=O)SCC/C=C/[C@@H]1CC(=O)NCc2cccc(n2)CN(C)CC(=O)N[C@@H](C(C)C)C(=O)O1				800		Active	40.8	60	
CCCCCCCC(=O)SCC/C=C/[C@@H]1CC(=O)NCc2cccc(n2)CN(Cc2cccc3ccccc23)CC(=O)N[C@@H](C(C)C)C(=O)O1				> 5000		inactive	34.9		inhibition (Histone deacetylase 2 [6]): Active; inhibition (Histone deacetylase 3 [8]): Active; inhibition (Histone deacetylase 1 [10]): Active

Second part, led by results:

inhibition (Histone deacetylase 3 [1])	inhibition (Histone deacetylase 2 [2])	Increase in histone H3K9 acetylation (qualitative call) [4]	GI50 (HCT-116) [nM]	inhibition (Histone deacetylase 1 [5])	inhibition [9]	Compound	growth at 10 µM [3] [%]	inhibition of growth at 10 µM [7] [%]	further results
inactive	inactive	Active	> 5000	inactive		CCCCCCCC(=O)SCC/C=C/[C@@H]1CC(=O)NCc2cccc(n2)CN(Cc2ccccc2)CC(=O)N[C@@H](C(C)C)C(=O)O1	-4.39		
inactive	inactive	Active	2670	inactive		CCCCCCCC(=O)SCC/C=C/[C@@H]1CC(=O)NCc2cccc(n2)CN(Cc2ccc(Cl)cc2)CC(=O)N[C@@H](C(C)C)C(=O)O1	1.42		
		Active	3200			CCCCCCCC(=O)SCC/C=C/[C@@H]1CC(=O)NCc2cccc(n2)CN(Cc2ccc(C(F)(F)F)cc2)CC(=O)N[C@@H](C(C)C)C(=O)O1	0.43		inhibition (Histone deacetylase 2 [13]): inactive; inhibition (Histone deacetylase 1 [14]): inactive; inhibition (Histone deacetylase 3 [15]): inactive
inactive	inactive	Active	4250	inactive		CCCCCCCC(=O)SCC/C=C/[C@@H]1CC(=O)NCc2cccc(n2)CN(Cc2ccc(OC)cc2)CC(=O)N[C@@H](C(C)C)C(=O)O1	5.41		
Active	Active	Active	75	Active		CCCCCCCC(=O)SCC/C=C/[C@@H]1CC(=O)NCc2cccc(n2)-c2cccc(n2)C(=O)N[C@@H](C(C)C)C(=O)O1	-16.2		Ratio IC50 (Homo sapiens [16]): 464; Ratio IC50 (Homo sapiens [17]): 481; IC50 (Histone deacetylase 2 [11]): 28 nM; Ratio IC50 (Homo sapiens [18]): 619; IC50 (Histone deacetylase 3 [19]): 27 nM; IC50 (Histone deacetylase 1 [12]): 21 nM
